Compound activity: PubChem BioAssay, SRMLSC
RAM network inh – inhibitors of the yeast RAM network, primary screen, dse1pr::URA3 reporter, 5-FOA selection | S. cerevisiae dse1pr::URA3 reporter, 5-FOA growth OD615, 2 d; analog-sensitive cbk1-as2 kinase mutant strain | inhibition, % at 50 µM | hit rate 1.8% among 190,000;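 active = inhibition above a set limit, 3 SD over mean compound inhibition, cut at about 8.4% in these data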;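 note: 0% = DMSO-only wells with no growth and 100% = 10 µM 1-NA-PP1 full growth; inhibition rescues growth on 5-FOA so higher OD means more RAM inhibition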
Yeast growth inh – growth inhibitors of yeast BB579 in restrictive medium, primary screen, yeast lifespan-shortening project, S. cerevisiae; inhibition, % at 10 µM; OD615, 48 h; hit rate 0.51% among 140,000;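 active = inhibition above a set limit, 3 SD over the mean compound inhibition, cut at about 44% in these data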
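System: Saccharomyces cerevisiae DeaD strain BB579, replicative lifespan model yeast. Buffer or medium: restrictive glucose-based CSMM-D medium. Doses: one dose, 10 µM compound with 0.25% DMSO. Timing: 4 h preincubation and 48 h exposure at 30 °C. Detection: turbidity as optical density at 615 nm. Benchmarks: amphotericin B 10 µg/mL, positive.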
Yeast life ext – compounds extending yeast replicative lifespan, primary screen, S. cerevisiae, OD615; S. cerevisiae growth with nicotinamide; deaD strain in restrictive glucose medium; inhibition of the nicotinamide effect, % at 10 µM; hit rate 0.68% among 130,000; AID 775, 2007;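 active = inhibition above a set limit, placed 3 SD over the median of all compounds, cut at about 26% in these data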;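 note: 0% = nicotinamide-treated wells and 100% = cells grown without nicotinamide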
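Assay system: DeaD-strain S. cerevisiae. Medium: CSMM-D glucose medium, restrictive. Reagent: nicotinamide, 1.5 mM, co-present with compound. Compound: 10 µM single point, 0.25% DMSO. Schedule: culture preincubation 4 h, compound exposure 48 h, both 30 °C. Detection: absorbance at 615 nm.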
WT yeast gro inh – growth inhibition of WT strain, primary screen, mitochondrial fusion inhibitor project, WT and mutant strains, chemical genetic. mitochondrial fusion phenotypic screen. hit rate 2.1% among 190,000. inhibition, % at 10 µM; in the data active = inhibition above about 58%; tested in S. cerevisiae
* hit, by the source's call; . = no result given. Compounds with a hit are over-represented: about 4.3% of the library has one in this group of screens.

SMILES	RAM network inh	Yeast growth inh	Yeast life ext	WT yeast gro inh
Cc1ccc(O)c(C(CC(=O)NC2CCCCC2)c2ccccc2)c1 (centres undefined)	2	.	.	6
CN1C(=O)/C(=N/OC(=O)c2ccccc2)c2ccccc21	-1	100*	-14	0
CC1CCN(S(=O)(=O)c2ccc(C(=O)NNC(=O)C3CC3)cc2)CC1	3	.	.	-7
COc1cc(NS(=O)(=O)c2ccc3c(c2)n(C)c(=O)n3C)cc(OC)c1	0	2	-6	-3
CCOC(=O)c1c(NC(=O)CN2CCN(C(=O)c3ccco3)CC2)sc2c1CCCC2	0	-34	.	66*
COC(=O)c1ccccc1NC1=C/C(=N\S(=O)(=O)c2cccs2)c2ccccc2C1=O	7	-32	-5	62*
CCCn1c(C)cc(/C=C(\C#N)C(=O)OCC(=O)Nc2cccc(OC)c2)c1C	8.9*	-82	-2	18
O=C(C1=C[C@@H](c2csc3ccccc23)C[C@@H](OCc2ccc(CO)cc2)O1)N1CCOCC1	-1	.	.	-3
CCc1nc(N2CCCC2)c(C#N)c2c1CCCC2	1	-24	-23	17
CC(Cc1cccnc1)NC(=O)c1ccccc1OC1CCN(S(C)(=O)=O)CC1 (centres undefined)	1	.	.	-8
CCCc1nc(SCC(=O)c2ccc(F)cc2)c2ccccc2n1	1	.	.	39
CC(C)Cn1c(N)c(C(=O)COC(=O)c2cccnc2Cl)c(=O)n(C)c1=O	1	.	.	-33
Cc1cc(SCC(=O)NCCC2=CCCCC2)nc2ccccc12	0	-14	4	69*
CCc1ccccc1N/C(=N\S(=O)(=O)c1ccccc1)C(F)(F)F	2	-6	30*	14
Cc1nnc(SCCn2c(N3CCC(Cc4ccccc4)CC3)nc3c2c(=O)[nH]c(=O)n3C)s1	.	.	.	5
Cc1nc(Nc2ccc(Cl)c(Cl)c2)sc1C(=O)Nc1ccccc1	4	79*	0	93
COc1cc(OC)cc(C(=O)NCC(=O)OCC(=O)N2CC(C)CC(C)C2)c1 (centres undefined)	1	.	.	0
CCOC(=O)c1sc(NC(=O)COC(=O)C(CCSC)NC(C)=O)nc1C (centres undefined)	1	-45	2	5
COC(=O)/C=C1/SC(=NC(=O)c2ccccc2)NC1=O	-1	19	28*	-7
CCC(C)[C@H](NC(=O)NC(C)C)C(=O)O (some centres undefined)	2	-59	2	-6
Cc1ccc(CC(=O)NCC(c2ccco2)N(C)C)cc1C (centres undefined)	2	.	.	-4
CN1/C(=C\C(=O)Nc2ccc(F)cc2)C(C)(C)c2ccccc21	1	-18	-5	74*
CCC(=O)Nc1ccnc(-c2cccnc2)n1	-1	-46	-13	20
Cc1cccc(OCCn2nc(C(=O)O)c3ccccc3c2=O)c1	4	-20	-5	-4
Cc1cc(NCCCn2ccnc2)n2nc(C)c(-c3ccc(Cl)cc3)c2n1	5	-22	-15	65*
SMILES	RAM network inh	Yeast growth inh	Yeast life ext	WT yeast gro inh
CN1CCN(C(=S)NC(=O)c2ccco2)CC1	1	.	.	-9
O=C(NCc1ccc(OC(F)(F)F)cc1)C1CC(c2c(Cl)cccc2Cl)=NO1 (centres undefined)	4	-52	-22	51
COc1ccc(C(C)=O)cc1COC(=O)c1cccnc1SC	3	.	.	8
O=C(COC(=O)c1cc([N+](=O)[O-])ccc1NCCO)c1ccccc1	3	10	-2	-7
CC(=C/c1ccccc1)/C=C1/SC(N2CCOCC2)=NC1=O	1	-22	-29	6
COc1ccccc1NC(=O)CC(NC1CCCCC1)C(=O)O (centres undefined)	0	-4	-3	7
COC(=O)c1sccc1NC(=O)c1cc(-c2cc(C)ccc2C)nc2ccccc12	8	-36	-8	1
COC(=O)c1c(NC(NC(=O)C(C)C)C(Cl)(Cl)Cl)sc2c1CCCC2 (centres undefined)	3	-23	-2	77*
COc1cccc(/C=N/n2c(C)nc3ccccc32)c1OC	3	-27	-17	62*
COc1ccc(CNC(=O)Cn2nnc(-c3ccc(NC(=O)C4CCCCC4)cc3)n2)cc1	9.0*	-30	-1	-8
